The source of these data is ChEMBL document CHEMBL4732104, “Discovery of bardoxolone derivatives as novel orally active necroptosis inhibitors” (Eur J Med Chem, 2021).

In test [1] the test system is Mus musculus. Description: Protection against TNFalpha-induced C57BL/6J mouse model of systemic inflammatory response syndrome assessed as reduction in IL1beta level at 20 mg/kg, ig administered via gavage 2 hrs prior to TNFalpha stimulation and measured after 6 hrs by ELISA. The following applies: time 8.0 hrs. It counts as functional, organism-based. The procedure, abridged: (§1)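 Female C57BL/6J mice, 6–8 weeks, fasted overnight, n=11 per group. Agent suspended in 0.5% CMC-Na, given by oral gavage 2 h before i.v. mTNF-α (250 µg/kg in PBS). z-VAD-fmk i.p. 200 µg 15 min before and 75 µg 1 h after. Serum IL-1β and IL-6 measured by ELISA at 6 h.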

Test [2] has as its system HT-29. Nature of the test: Anti-necroptotic activity in human HT-29 cells assessed as inhibition of TNFalpha/SM-164/Z-VAD-fmk (TSZ)-induced necroptosis by measuring increase in cell viability at 10 uM measured after 12 hrs in presence of RIPK1 inhibitor Nec-1 by celltiter-glo luminescent cell viability assay. Format: functional, cell-based. The procedure, abridged:
(§2)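 HT-29 cells exposed to test agent combined with a second necroptosis inhibitor, then stimulated with TSZ for 12 h to assess synergy. Viability read by CellTiter-Glo luminescence.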
On the technique in general: Cellular ATP, detected with luciferase, serves as a proxy for viable cell number.

Test [3] deals with Mus musculus. Description: Protection against TNFalpha-induced C57BL/6J mouse model of systemic inflammatory response syndrome assessed as reduction in IL6 level at 20 mg/kg, ig administered via gavage 2 hrs prior to TNFalpha stimulation and measured after 6 hrs by ELISA. It counts as functional, organism-based. The following applies: time 8.0 hrs. Put shortly: as §1
(An ELISA detects its analyte on a solid surface through an enzyme-linked reagent.)

The test system of test [4] is Mus musculus. Description: Protection against TNFalpha-induced C57BL/6J mouse model of systemic inflammatory response syndrome assessed as survival at 20 mg/kg, ig administered via gavage 2 hrs prior to TNFalpha stimulation and measured after 10 to 60 mins relative to control. It counts as functional. The following applies: po, time 2-3 hrs. The procedure, abridged: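 Female C57BL/6 J mice, 6–8 weeks, fasted overnight, n=11 per group. Compound suspended in 0.5% CMC-Na, by oral gavage 2 h before mTNF-α 250 µg/kg i.v.; z-VAD-fmk 200 µg i.p. 15 min before and 75 µg 1 h after TNF. Survival and body temperature monitored.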

Test [5] relates to Mus musculus. Description: Protection against TNFalpha-induced C57BL/6J mouse model of systemic inflammatory response syndrome assessed as reduction in hypothermia at 10 to 20 mg/kg, ig administered via gavage 2 hrs prior to TNFalpha stimulation and measured after 10 to 60 mins by electric thermometric method. Format: functional, organism-based. The following applies: dose 10-20 mg/kg, time 2-3 hrs. The procedure, abridged: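 Female C57BL/6J mice, fasted, n=11 per group. Agent at 10 or 20 mg/kg in 0.5% CMC-Na by gavage 2 h before i.v. mTNF-α (250 µg/kg). z-VAD-fmk i.p. 200 µg at −15 min and 75 µg at +1 h. Body temperature tracked, mean ± S.E.M.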

Test [6] concerns the target T1, Heat shock protein HSP90 (Homo sapiens) (UniProt P07900+P08238). Description: Inhibition of HSP90 in TNFalpha/SM-164/Z-VAD-fmk (TSZ)-induced human HT-29 cells assessed as reduction in RIPK3 expression at 10 uM preincubated for 30 mins followed by TSZ stimulation and measured after 2 to 6 hrs by Western blot analysis. Format: cell-based. The following applies: time 2-6.5 hrs. The procedure, abridged: (§3)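 HT-29 cells pretreated 30 min with agent (10 μM), then TSZ for the indicated times. Lysed in RIPA with protease and phosphatase inhibitors, BCA quantified. 30 μg protein run on SDS-PAGE and blotted to PVDF. Blocked in 5% BSA, primary antibodies 1:1000 overnight at 4 °C, secondary 1:8000 for 1 h at room temperature.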

The test system of test [7] is HT-29. Description: Protection against TNFalpha/cycloheximide (TC)-induced apoptosis in human HT-29 cells assessed as increase in cell viability at 0.25 to 5 uM measured after 24 hrs by celltiter-glo luminescent cell viability assay. Format: functional, cell-based. The following applies: dose 0.25-5 µM. Put shortly: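 HT-29 cells treated with agent across concentrations, then TNF-α and cycloheximide (TC) for 24 h. CellTiter-Glo luminescent viability, mean ± S.D. from three independent experiments.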

The target in test [8] is T1, Heat shock protein HSP90 (Homo sapiens). Nature of the test: Inhibition of HSP90 in TNFalpha/SM-164/Z-VAD-fmk (TSZ)-induced human HT-29 cells assessed as reduction in MLKL expression at 10 uM preincubated for 30 mins followed by TSZ stimulation and measured after 2 to 6 hrs by Western blot analysis. It counts as cell-based. The following applies: time 2-6.5 hrs. The procedure, abridged: as §3
(In general: A western blot detects proteins with antibodies after separation by electrophoresis.)

Test [9] deals with Rattus norvegicus. Description: Neuroprotective activity in middle cerebral artery occlusion-induced Sprague-Dawley rat model of ischemia-reperfusion injury assessed as neurological deficit score at 100 mg/kg (reference value: 3.71 +/- 0.45). It counts as functional.
Test [10] has as its system Rattus norvegicus. Nature of the test: Neuroprotective activity in middle cerebral artery occlusion-induced Sprague-Dawley rat model of ischemia-reperfusion injury assessed as reversal of pathological change at 100 mg/kg by H and E staining based analysis. It counts as functional, organism-based. The procedure, abridged:
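Rats underwent 2 h MCA filament occlusion, then 24 h reperfusion, agent at 100 mg/kg. Animals perfused with saline and 4% paraformaldehyde. Brains paraffin-embedded and cut into 5 μm coronal sections. Hippocampus and cortex assessed by HE staining.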

Test [11] addresses T1, Heat shock protein HSP90 (Homo sapiens). Description: Inhibition of HSP90 in TNFalpha/SM-164/Z-VAD-fmk (TSZ)-induced human HT-29 cells assessed as increase in HSP70 expression at 10 uM by Western blot analysis. Format: cell-based. The following applies: time 0.5-6 hrs.
The target is the same in test [12]. Nature of the test: Inhibition of HSP90 in TNFalpha/SM-164/Z-VAD-fmk (TSZ)-induced human HT-29 cells assessed as reduction in RIPK1 expression at 10 uM preincubated for 30 mins followed by TSZ stimulation and measured after 2 to 6 hrs by Western blot analysis. Format: cell-based. The following applies: time 2-6.5 hrs. Put shortly:
as §3

Test [13] has as its system HT-29. Description: Anti-necroptotic activity in human HT-29 cells assessed as inhibition of TNFalpha/SM-164/Z-VAD-fmk (TSZ)-induced necroptosis by measuring increase in cell viability at 10 uM measured after 12 hrs in presence of MLKL inhibitor NSA by celltiter-glo luminescent cell viability assay. It counts as functional, cell-based. Put shortly: as §2
In test [14] the target is T1, Heat shock protein HSP90 (Homo sapiens). Description: Inhibition of HSP90 in TNFalpha/SM-164/Z-VAD-fmk (TSZ)-induced human HT-29 cells assessed as reduction in EGFR expression at 10 uM by Western blot analysis. It counts as cell-based. The following applies: time 0.5-6 hrs.
The test system of test [15] is HT-29. Nature of the test: Anti-necroptotic activity in human HT-29 cells assessed as inhibition of TNFalpha/cycloheximide/Z-VAD-fmk (TCZ)-induced necroptosis by measuring increase in cell viability measured after 16 hrs by celltiter-glo luminescent cell viability assay. Format: functional, cell-based.
Another test concerns L929. Nature of the test: Anti-necroptotic activity in mouse L929 cells assessed as inhibition of TNFalpha/Z-VAD-fmk (TZ)-induced necroptosis by measuring increase in cell viability measured after 12 hrs by celltiter-glo luminescent cell viability assay. Format: functional, cell-based. Put shortly: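 Mouse L929 fibroblasts pretreated with test agent, then mouse TNF-α (20 ng/mL) plus z-VAD-fmk (20 μM). Incubation stated as 4 h in table footnote and 12 h in figure legend. CellTiter-Glo viability. EC50 ± SD from at least three independent repeats.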

The subject of test [16] is HT-29. Description: Anti-necroptotic activity in human HT-29 cells assessed as inhibition of TNFalpha/SM-164/Z-VAD-fmk (TSZ)-induced necroptosis by measuring increase in cell viability at 10 uM measured after 12 hrs in presence of RIPK3 inhibitor SZM630 by celltiter-glo luminescent cell viability assay. Format: functional, cell-based. Put shortly: as §2

Active and inactive are the calls of the source. The rule behind the calls is not given here.

A word on the EC50: it is the concentration that produces a half-maximal response.

In the case of `CC1(C)CC[C@]2(C(=O)n3cnc(-c4cccnc4)c3)CC[C@]3(C)[C@H](C(=O)C=C4[C@@]5(C)C=C(C#N)C(=O)C(C)(C)[C@@H]5CC[C@]43C)[C@@H]2C1`, the result with Mus musculus [1], with Mus musculus [3], in the test with Mus musculus [5], in the test on HT-29 [7] and with Rattus norvegicus [10] was Active. Besides, the inhibition entry (in the test on HT-29 [2]; in test [6]; in test [8]; in test [12]; in the test with HT-29 [13]; with HT-29 [16]) was “Active” each time. Moreover, the survival at 20 mg/kg in the test on Mus musculus [4] was found to be 100%. For the same compound, the Activity with Rattus norvegicus [9] was 2.72. Moreover, the inhibition entry (in test [11]; in [14]; in the test on HT-29 [15]; in the test with L929) was “Dose-dependent effect” each time. In addition, the EC50 with L929 (L929, 12 h) was found to be 0.86 µM.
